Results on 3 molecules are retold here after ChEMBL document CHEMBL4819033, “Synthesis of Bioactive Diarylheptanoids from Alpinia officinarum and Their Mechanism of Action for Anticancer Properties in Breast Cancer Cells” (J Nat Prod, 2021).

Data set [1] relates to MCF7. Description: Antiproliferative activity against human MCF7 cells assessed as reduction in cell viability after 72 hrs by MTT assay. Particulars: for pIC50: MCF7, 72 h. The format is functional, cell-based. In outline: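 MCF-7 cells (DMEM, 10% FBS, 37 °C, 5% CO2) seeded 5 × 10³/well, left overnight, then exposed to compounds (0−50 μM) for 72 h. MTT added to 0.5 mg/mL final; formazan solubilised overnight with 10% SDS in 0.01 N HCl, absorbance at 570 nm. IC50 taken relative to vehicle (0.1% DMSO) as 100% survival. Triplicate determinations, three independent experiments; paclitaxel as positive control.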

Another data set has as its system U2OS. The data set is described as follows: Antiproliferative activity against human U2OS cells assessed as reduction in cell viability after 72 hrs by MTT assay. The format is functional, cell-based. A digest of the protocol: (§1)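 U2-OS (ATCC) or INT-407 cells, cultured in DMEM with 10% FBS at 37 °C, 5% CO2, assayed by MTT reduction under the conditions used for MCF-7: 72 h exposure, absorbance at 570 nm, viability relative to 0.1% DMSO vehicle control; INT-407 tested up to 50 μM.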

Data set [2] can be described thus: Antiproliferative activity against human INT-407 cells assessed as reduction in cell viability up to 50 uM after 72 hrs by MTT assay. The format is cell-based. Particulars: intestine 407, 72 h. A digest of the protocol: as §1
In data set [3] the test system is MCF7. The data set is described as follows: Inhibition of colony formation in human MCF7 cells incubated for 10 days by crystal violet staining based assay. The format is functional, cell-based. As to conditions: dose 1-5 µM, time 10.0 day. A digest of the protocol: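 Clonogenic survival: MCF-7 cells, 1 × 10³ per well, seeded overnight, then grown with 1, 2.5 or 5 μM in complete medium for 10 days. Colonies fixed with MeOH, stained with 0.5% crystal violet in 1:1 MeOH–water, counted. Surviving fraction corrected for plating efficiency, relative to vehicle; triplicates, three repeats.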

In data set [4] the test system is MCF7. Description: Induction of apoptosis in human MCF7 cells assessed as increase in sub-G1 cell population at 5 uM after 48 hrs by propidium iodide/RNase A staining based flow cytometric analysis (reference value: 5.4 +/- 2.1 %). The format is functional.
The test system of data set [5] is MCF7. The data set is described as follows: Induction of apoptosis in human MCF7 cells assessed as increase in sub-G1 cell population at 10 uM after 48 hrs by propidium iodide/RNase A staining based flow cytometric analysis (reference value: 5.4 +/- 2.1 %). The format is functional.
In data set [6] the test system is MCF7. The data set is described as follows: Induction of cell cycle arrest in human MCF7 cells assessed as accumulation at G2 phase at 5 to 10 uM incubated for 24 hrs by propidium iodide/RNase A staining based flow cytometry. The format is functional. Particulars: dose 5-10 µM. In outline:
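For the cell cycle, MCF-7 cells were exposed to vehicle, 5 or 10 μM for 24 h, stained with PI/RNase in 0.1% sodium citrate containing Triton X-100, and phase distribution was quantified by flow cytometry. Three experiments, each in triplicate.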

The test system of data set [7] is MCF7. The data set is described as follows: Induction of ROS generation in human MCF7 cells at 5 to 10 uM up to 3 hrs by DCFH-DA dye based flow cytometric analysis. Particulars: dose 5-10 µM, time hrs <=3. The format is functional, cell-based.
Data set [8] concerns MCF7. Description: Induction of ROS generation in human MCF7 cells at 5 to 10 uM incubated for 6 hrs by DCFH-DA dye based flow cytometric analysis. As to conditions: dose 5-10 µM. The format is functional, cell-based. In outline:
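MCF-7 cells (1 × 10⁵/well) loaded with DCFH-DA (10 μM, 30 min), washed, then exposed to 5 or 10 μM for various periods (6 h quantified); H2O2 100 μM as positive control. DCF green fluorescence (ex 480/em 530 nm) read by flow cytometry, expressed as fold of vehicle. Three repeats in triplicate.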

In data set [9] the test system is MCF7. The data set is described as follows: Induction of mitochondrial membrane potential loss in human MCF7 cells incubated for 6 hrs by JC1 staining based flow cytometry. The format is functional, cell-based. Particulars: dose 5-10 µM. In outline: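 JC-1 assay: MCF-7 cells (1 × 10⁵/well) treated at 5 or 10 μM (legend gives 6 h, methods 8 h), stained with JC-1 (5 μg/mL) for 30 min, trypsinised, and analysed by flow cytometry. MMP loss scored from the drop in red fluorescence MFI as fold of vehicle; CCCP 10 μM as positive control. Five repeats in triplicate.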

Data set [10] deals with MCF7. Description: Induction of lysosomal membrane permeabilization in human MCF7 cells at 5 to 10 uM […] by AO staining based flow cytometry. The format is functional, cell-based. Particulars: dose 5-10 µM.
The test system of data set [11] is MCF7. The data set is described as follows: Induction of lysosomal membrane permeabilization in human MCF7 cells after 6 hrs by AO staining based flow cytometry. The format is functional, cell-based. As to conditions: dose 5-10 µM. A digest of the protocol:
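MCF-7 cells treated at 5 or 10 μM (0−10 μM) for various periods, washed with PBS, then stained with acridine orange (10 μM, 15 min, 37 °C) and analysed by flow cytometry. LMP measured from green-channel MFI at 6 h as fold of vehicle; five repeats in triplicate.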

pIC50: −log10 of the molar value. The source made the active and inactive calls. The calls are words filed in the database; no cut-off is given here.

Consider `COc1cc(CC[C@@H](O)CC(=O)CCc2ccccc2)ccc1O`, for which, in the data set with MCF7 [1], the Activity entry was “Dose-Dependent Effect” and the pIC50 was less than 4.30.
`COc1cc(CC/C=C/C(=O)CCc2ccccc2)ccc1O`: the Activity entry is “Dose-Dependent Effect” in the data set with MCF7 [1]; “Non-Toxic” in data set [2]; 16.3% with MCF7 [4]; 27.5% with MCF7 [5]; “Dose-Dependent Effect” in the data set on MCF7 [9]; “Dose-Dependent Effect” in the data set on MCF7 [11]. Further, the pIC50 is 5.41 in the data set with MCF7 [1] and 4.97 with U2OS. Further, the inhibition result in the data set on MCF7 [3] was “Dose-Dependent Effect”. The result in the data set on MCF7 [6] and in the data set on MCF7 [8] was Active. Further, the result with MCF7 [7] and with MCF7 [10] was inactive.
For the molecule `COc1cc(CC[C@H](O)CC(=O)CCc2ccccc2)ccc1O`, in the data set on MCF7 [1], the Activity entry was “Dose-Dependent Effect” and the pIC50 is less than 4.30.
